# KCNQ1 inh: inhibitors of human KCNQ1 potassium channel; actives 1.3% (n = 310,000); AID 2642; CHO-K1 KCNQ1, FluxOR thallium flux fluorescence; active compounds read high; B-score at 10 µM; P51787;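 active = compounds whose thallium flux B-score, printed positive for inhibition, exceeds three library SD while starting fluorescence stays within three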;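 also: channel opened by potassium depolarization with thallium stimulus after 20 min compound exposure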
# hERG rescue: shields human hERG channel from block by proarrhythmic agents | actives 0.51% (n = 310,000) | Q12809 | activation (rescue from dofetilide block), less the hit threshold, % at 10 µM | AID 1511 | CHO-hERG, FluxOR thallium flux, dofetilide IC70 present;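 active = activation above the mean of controls blocked by dofetilide plus 5 SD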;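 also: thallium influx through hERG after potassium depolarization seen as dye fluorescence rise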
# KCNQ1 act: potentiates or activates the human KCNQ1 potassium channel; P51787; actives 0.35% (n = 310,000); B-score at 10 µM; CHO-K1 KCNQ1, thallium flux FluxOR fluorescence; active compounds read high;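 active = fluorescence ratio B-score, a plate-corrected score, at least three library SD, with initial intensity B-score within 5 SD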
#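 assay system = KCNQ1-transfected CHO-K1 cells | medium = assay buffer with matched DMSO | probe or stimulus = depolarizing K+/Tl+ stimulus, K2SO4 and Tl2SO4 each 12.5 mM in 5x stock | dosing = single dose | incubation = dye 90 min, compound 20 min, room temperature | detection = kinetic FluxOR fluorescence, 10 s baseline plus 110 s post-stimulus | evaluation = ratio B score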
# KCNK9 block: human KCNK9 channel inhibition. Q9NPC2. actives 1.2% (n = 310,000). B-score at 10 µM. HEK293 KCNK9, FluxOR thallium flux fluorescence; active compounds read low;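 active = ratio B-score over 3 SD below the library mean, with starting fluorescence within 5 SD of its mean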;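 also: negative B-score means less thallium flux so channel inhibition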
# KCNK3 block: human KCNK3 channel inhibition, primary screen | O14649 | CHO-KCNK3 thallium flux, FluxOR fluorescence; active compounds read low | B-score at 10 µM | actives 0.84% (n = 340,000) | AID 602410;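 active = B-score under library mean minus 4 SD, starting fluorescence ratio at most library mean plus 5 SD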;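 also: more negative B-score means stronger inhibition of thallium flux through KCNK3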
# Kir21 inh: Kir2.1 (mouse) channel inhibition | P35561 | B-score at 10 µM | actives 0.85% (n = 310,000) | HEK293-Kir2.1, FluxOR thallium flux fluorescence; active compounds read low | AID 1672;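 active = fluorescence ratio B-score at or below minus 3 SD of library scores, with starting-brightness B-score within 2 SD, cut at about -4.2 in these data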;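 also: channel flux triggered by added potassium and thallium sulfate stimulus; B-score of peak minus minimum fluorescence over baseline after thallium stimulus; more negative B-score means stronger Kir2.1 block with less thallium influx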
# An asterisk follows results filed as active; i = inactive; . = not tested or not shown. A selection: hits, their analogues and other compounds. The true share with any hit is near 3.8%.
SMILES,KCNQ1 inh,hERG rescue,KCNQ1 act,KCNK9 block,KCNK3 block,Kir21 inh
CN1CCN(C(=S)c2cn(Cc3ccc(F)cc3)c3ccccc23)CC1,i,-11.4,i,i,i,0.12
COc1ccc2no[n+]([O-])c2c1,i,-4.0,i,i,.,-2.61
Cc1[nH]c2c(ccc3cccnc32)c1C,i,-8.7,i,i,i,-0.29
CCN1CCN(c2nc(-c3cccs3)nc3ccccc23)CC1,i,-12.7,i,i,i,-1.31
CCOC(=O)N/N=C(\CCC(=O)O)c1cccs1,i,-14.0,i,i,i,1.84
CCN(CC)c1ccc(C(=C2C=CC(=[N+](CC)CC)C=C2)c2ccc(N(CC)CC)cc2)cc1,.,.,.,.,-11.6*,.
CN(c1ccccc1)S(=O)(=O)c1cccc(C(=O)OCC(=O)NCc2ccco2)c1,i,10.9*,i,i,i,-0.85
CCN(CC)c1ccc(CNc2nc3ccccc3n2CCN2CCCCC2)cc1,7*,-18.4,i,i,i,-1.44
Cc1snnc1C(=O)NC(=S)Nc1ccccc1,i,11.5*,9*,i,i,0.1
O=C1c2cccc3cccc(c23)C(=O)C1(O)O,i,8.0*,i,i,i,-0.64
CCOC(=O)/C(N=Nc1ccc2c(c1)OCO2)=C(\C)O,i,-16.5,i,i,i,1.47
CC(C)c1ccccc1-n1c(SCC(=O)N2CCc3ccccc3C2)nc2ccccc2c1=O,9*,-10.9,i,i,i,-0.73
CC(C)CC(C(=O)NC1CCCC1)N(Cc1cccs1)C(=O)c1snc(C(N)=O)c1N (configuration not stated),i,-31.8,i,i,i,-0.41
O=C(Nc1ccc(Br)cc1)C1CCCN(C2=NS(=O)(=O)c3ccccc32)C1 (configuration not stated),.,.,.,.,i,.
COc1ccccc1N(C(=O)c1snc(C(N)=O)c1N)C(C(=O)NC1CCCC1)c1ccc(N(C)C)cc1 (configuration not stated),i,-4.6,i,i,i,1.64
O=C1C(Cc2ccccc2)Nc2ncnc(N3CCc4ccccc4C3)c2N1Cc1ccc(Br)cc1 (configuration not stated),i,-12.7,i,-7.73*,.,0.97
CN(C)Cc1nc2ccccc2c(=O)n1Cc1nc(-c2cccc([N+](=O)[O-])c2)cs1,i,-12.8,i,-7.62*,i,1.86
O=[N+]([O-])c1ccc(N=Nc2c(Cl)cc(O)cc2Cl)cc1,8*,-23.3,i,i,i,-6.9*
O=C([O-])c1ccccc1-[n+]1c(-c2ccccc2)cc(-c2ccccc2)cc1-c1ccccc1,i,-13.5,i,i,i,-4.58*
O=[N+]([O-])c1cc([N+](=O)[O-])c2cccnc2c1Oc1ccccc1O,8*,-39.8,i,i,i,-8.86*
CCOc1ccc(CCNC(=O)C2CCCN(S(=O)(=O)N3CC(C)CC(C)C3)C2)cc1OCC (configuration not stated),i,-5.5,i,i,i,0.55
NC(=O)COc1ccc(/C=N/NS(=O)(=O)c2ccccc2)cc1,i,-4.8,i,i,i,2.29
CCC(C(=O)Nc1ccncc1)c1ccccc1 (configuration not stated),i,-6.7,i,i,i,-0.42
CCOc1ccccc1N1CCN(C(=O)c2c(-c3c(F)cccc3Cl)noc2C)CC1,i,-10.0,i,i,i,1.23
CC(CCc1ccccc1)NC(=O)C1CCC1 (configuration not stated),i,-7.8,i,i,i,1.72
CC(CCc1ccccc1)NC(=O)COc1cc(F)ccc1[N+](=O)[O-] (configuration not stated),i,-11.0,24*,i,i,-0.22

# From PubChem
